Our source for the UTC, half-life and IC50 values is ChEMBL document CHEMBL1141128, “Structure-activity relationship study on a simple cationic peptide motif for cellular delivery of antisense peptide nucleic acid” (J Med Chem, 2005).

Series [1] relates to CD40 mRNA. Briefly: […] CD40 expression in BCL1 cells treated with 3 uM peptide nucleic acid (PNA)conjugate; n=3. The settings on record: Mus musculus. Format: functional, cell-based. A digest of the protocol:
(§1)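 Mouse BCL1 cells in DMEM with 10% FBS, given conjugate at 1, 3 or 10 μM by free uptake (no transfection agent) for 3 days. Cells trypsinised and stained 1 h with FITC anti-CD40 (HM40-3) or isotype control, then surface CD40 read by flow cytometry. Results are % untreated control, mean ± SD, n = 3.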

Series [2] can be described thus: Half-life of the conjugate when treated with 25% murine serum for enzymatic stability; No degradation observed within the period of time indicated. The settings on record: mouse. It is filed as ADME. The gist of the method:
(§2)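 Conjugates at 20 μM in 10% FBS RPMI 1640 medium or 25% mouse serum (Hepes-stabilised, diluted in PBS, pH 7.1–7.4), incubated at 37 °C. Sampled to 168 h (FBS) or 48 h (serum); proteins precipitated with 10% DCA, PNA 6mer internal standard added. Analysed by C3 RP-HPLC at 60 °C; t1/2 from normalised full-length peak area versus time.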

Series [3] has as its system BCL1. In words: Inhibitory concentration against BCL1 cell proliferation in WST-1 assay; Range 10-20. It is filed as functional, Mus musculus. A digest of the protocol:
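BCL1 cells, 2000 per well, grown in DMEM with 10% FBS at 37 °C and 5% CO2. Exposed to conjugate for 3 days, then viable cells read by WST-1 absorbance at 450 nm. Value is the concentration at which absorbance fell below 50% of untreated control; triplicates.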
A general note: Formazan colour is commonly taken as a measure of viable cells.

Series [4] concerns CD40 mRNA. In words: […] CD40 expression in BCL1 cells treated with 1 uM peptide nucleic acid (PNA)conjugate; n=3. It is filed as functional, cell-based. As to conditions: Mus musculus. The gist of the method: as §1
Series [5] relates to CD40 mRNA. In words: […] CD40 expression in BCL1 cells treated with 10 uM peptide nucleic acid (PNA)conjugate; n=3. Format: functional, cell-based. The settings on record: Mus musculus. The gist of the method:
as §1

A short description of series [6]: Half-life of the conjugate when treated with 10% foetal bovine serum for enzymatic stability. Format: ADME, Bos taurus. As to conditions: cattle. The gist of the method:
as §2

For the compound `NCCCC[C@@H](C=O)NC(=O)[C@@H](CCCCN)NC(=O)[C@@H](CCCCN)NC(=O)[C@@H](CCCCN)NC(=O)[C@@H](CCCCN)NC(=O)[C@@H](CCCCN)NC(=O)[C@@H](CCCCN)NC(=O)[C@@H](CCCCN)NC(=O)[C@H](N)CCCCN`, the results for the UTC in series [1], in series [4] and in series [5] were 81%, 97% and 54%, respectively. Further, the half-life (usually the time needed for the level to fall by half in the phase considered) was greater than 48 h in series [2] and greater than 168 h in series [6]. The IC50 (usually the point on the concentration scale where inhibition reaches its midpoint) in series [3] was determined as 20 µM.
